Reference: article PMC3741069 (Biochemistry, 2013)
Substitutions are numbered along the chain they refer to.

What was measured:
nitrate reductase (NarB) [1] = molecular target: T1, nitrate reductase (NarB) (Synechococcus elongatus, UniProt P39458, K144Q); test: spectral perturbation titration; assay type: binding
T1 sequence (P39458 15-729 K144Q): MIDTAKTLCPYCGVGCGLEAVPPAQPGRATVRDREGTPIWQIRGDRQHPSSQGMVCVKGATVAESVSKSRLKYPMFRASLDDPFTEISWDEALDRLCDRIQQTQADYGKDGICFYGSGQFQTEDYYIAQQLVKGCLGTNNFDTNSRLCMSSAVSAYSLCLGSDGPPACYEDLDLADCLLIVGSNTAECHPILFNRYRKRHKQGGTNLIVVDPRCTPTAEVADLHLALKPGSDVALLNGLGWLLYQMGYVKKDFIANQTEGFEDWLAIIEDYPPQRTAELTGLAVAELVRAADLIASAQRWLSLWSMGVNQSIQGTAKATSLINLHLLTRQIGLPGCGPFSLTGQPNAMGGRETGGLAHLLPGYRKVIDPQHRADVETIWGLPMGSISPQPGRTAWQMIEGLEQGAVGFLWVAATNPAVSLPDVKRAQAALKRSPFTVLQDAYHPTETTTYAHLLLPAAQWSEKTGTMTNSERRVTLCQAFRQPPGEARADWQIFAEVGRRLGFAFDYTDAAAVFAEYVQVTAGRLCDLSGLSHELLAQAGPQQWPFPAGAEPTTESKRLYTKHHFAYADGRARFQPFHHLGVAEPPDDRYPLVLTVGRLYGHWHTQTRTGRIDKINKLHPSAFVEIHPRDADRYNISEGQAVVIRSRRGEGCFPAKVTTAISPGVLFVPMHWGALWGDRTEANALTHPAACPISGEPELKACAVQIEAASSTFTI
How it was run: (§1)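 Single-residue NarB variants were made by site-directed mutagenesis and expressed and purified as for wild type (His6, Co affinity, DEAE, gel filtration). Complex formation with ferredoxin or nitrate was followed by difference absorbance at variant-specific wavelength pairs chosen for signal:noise. The change at saturating nitrate was taken as 100% complex. Kd came from fitting perturbation magnitude against ligand concentration to a single binding isotherm.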

nitrate reductase (NarB) [2] = molecular target: T2, nitrate reductase (NarB) (Synechococcus elongatus, UniProt P39458, R84K); test: spectral perturbation titration; assay type: binding
T2 sequence (P39458 15-729 R84K): T1 sequence (P39458 15-729 K144Q) with R70K, Q130K
How it was run: as §1

O=[N+]([O-])O [nitrate]
Kd (nitrate reductase (NarB) [1]): 19 ± 6.8 µM | Kd (nitrate reductase (NarB) [2]): 6 ± 1 µM
